In ChEMBL document CHEMBL4041484, “Semisynthesis and Structure-Activity Studies of Uncarinic Acid C Isolated from Uncaria rhynchophylla as a Specific Inhibitor of the Nucleation Phase in Amyloid β42 Aggregation” (J Nat Prod, 2016):
Calls of active or inactive are those of the source. No cut-off for these calls is given here.

Tests used:
[1] = target: Amyloid-beta precursor protein (Homo sapiens) (UniProt P05067); experiment: Inhibition of HFIP pretreated Abeta42 (unknown origin) aggregation at nucleation phase assessed as time required for nucleation of Abeta42 at 50 uM by Thioflavin-T fluorescence assay
Chain of Amyloid-beta precursor protein (Homo sapiens) (P05067 whole entry): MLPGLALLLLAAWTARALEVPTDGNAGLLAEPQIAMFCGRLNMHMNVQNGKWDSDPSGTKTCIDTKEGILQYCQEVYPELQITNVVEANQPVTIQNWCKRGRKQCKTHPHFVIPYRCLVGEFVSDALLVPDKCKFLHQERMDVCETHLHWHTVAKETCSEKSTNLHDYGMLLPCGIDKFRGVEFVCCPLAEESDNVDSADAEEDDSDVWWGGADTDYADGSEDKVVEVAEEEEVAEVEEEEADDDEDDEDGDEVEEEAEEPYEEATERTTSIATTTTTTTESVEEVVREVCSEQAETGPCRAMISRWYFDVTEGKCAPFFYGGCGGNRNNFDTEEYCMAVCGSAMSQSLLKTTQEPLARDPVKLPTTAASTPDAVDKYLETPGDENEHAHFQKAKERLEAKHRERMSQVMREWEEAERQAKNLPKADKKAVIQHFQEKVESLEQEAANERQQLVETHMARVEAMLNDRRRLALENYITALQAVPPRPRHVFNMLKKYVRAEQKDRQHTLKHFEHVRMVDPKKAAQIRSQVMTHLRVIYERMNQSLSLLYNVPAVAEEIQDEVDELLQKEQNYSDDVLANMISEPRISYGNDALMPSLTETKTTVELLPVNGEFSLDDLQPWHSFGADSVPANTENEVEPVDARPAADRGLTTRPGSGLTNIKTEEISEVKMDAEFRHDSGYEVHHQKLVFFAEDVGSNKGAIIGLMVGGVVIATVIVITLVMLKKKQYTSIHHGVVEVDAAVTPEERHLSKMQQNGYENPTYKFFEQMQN
Method in brief: (§1)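 Aβ42 was held at 250 μM in HFIP for 30 min at room temperature, sonicated 5 min, dried under reduced pressure, then redissolved in 0.1% NH4OH. It was incubated at 25 μM with compound at 50 μM in PBS, pH 7.4, at 37 °C, sampled periodically over time. Th-T (5.0 μM, Gly-NaOH pH 8.5) fluorescence was read at ex 430/em 485 nm. Means ± SD, n = 8.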

[2] = target: Amyloid-beta precursor protein (Homo sapiens) (UniProt P05067); experiment: Inhibition of Abeta42 (unknown origin) aggregation at early stage incubated for 8 hrs by Thioflavin-T fluorescence assay
Method in brief: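 Synthetic Aβ42 (250 μM stock in 0.1% NH4OH), final 25 μM, with compound at 50 μM final (5 mM ethanol stock) in PBS (50 mM sodium phosphate, 100 mM NaCl, pH 7.4), 37 °C for 8 h. An aliquot was mixed with 5.0 μM Th-T in 5.0 mM Gly-NaOH, pH 8.5, and read at ex 430/em 485 nm. Eight points were measured per time.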

[3] = Solubility of the compound in phosphate-buffered saline at pH 7.4 at 50 uM; type: physicochemical; conditions: buffer, pH 7.4, 50 µM
[4] = target: Amyloid-beta precursor protein (Homo sapiens) (UniProt P05067); experiment: Inhibition of HFIP pretreated Abeta42 (unknown origin) aggregation at nucleation phase at 50 uM by Thioflavin-T fluorescence assay; method in brief: as §1
[5] = target: Amyloid-beta precursor protein (Homo sapiens) (UniProt P05067); experiment: Inhibition of HFIP pretreated Abeta42 (unknown origin) aggregation at elongation phase at 50 uM by Thioflavin-T fluorescence assay; method in brief: as §1
[6] = target: Amyloid-beta precursor protein (Homo sapiens) (UniProt P05067); experiment: Inhibition of HFIP pretreated Abeta42 (unknown origin) aggregation at nucleation phase assessed as time delay for Abeta42 aggregation velocity at 50 uM by sedimentation assay
Method in brief: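 HFIP-pretreated Aβ42 (25 μM) and compound (50 μM) were incubated in PBS, pH 7.4, at 37 °C over a time course. Samples were centrifuged at 15 000 rpm, 4 °C, 10 min. Supernatant Aβ42 was quantified by reversed-phase HPLC (ODS, 10–50% CH3CN in 0.1% NH4OH over 30 min, 1.0 mL/min, UV detection). Means ± SE, n = 2.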

Row | Compound | TIME [1] [h] | inhibition [2] | solubility [3] | inhibition [4] | inhibition [5] | TIME [6] [h]
1 | COc1cc(/C=C\C(=O)OC[C@@]23CC[C@@]4(C(=O)O)CCC(C)(C)C[C@H]4C2=CC[C@@H]2[C@@]4(C)CC[C@H](O)C(C)(C)[C@@H]4CC[C@]23C)ccc1O | 10 | Active | Soluble | – | – | –
2 | COc1cc(/C=C/C(=O)OC[C@@]23CC[C@@]4(C(=O)O)CCC(C)(C)C[C@H]4C2=CC[C@@H]2[C@@]4(C)CC[C@H](O)C(C)(C)[C@@H]4CC[C@]23C)ccc1O | 10 | Active | Soluble | – | – | –
3 | COc1cc(/C=C/C(=O)OC[C@@]23CC[C@@]4(C(=O)O)CC[C@@H](C)[C@H](C)[C@H]4C2=CC[C@@H]2[C@@]4(C)CC[C@H](O)C(C)(C)[C@@H]4CC[C@]23C)ccc1O | 12 | Active | Soluble | – | – | 8
4 | COC(=O)[C@]12CC[C@@H](C)[C@H](C)[C@H]1C1=CC[C@@H]3[C@@]4(C)CC[C@H](O)C(C)(C)[C@@H]4CC[C@@]3(C)[C@]1(COC(=O)/C=C/c1ccc(O)c(OC)c1)CC2 | – | – | – | inactive | inactive | –
5 | COc1cc(/C=C/C(=O)OC[C@@]23CC[C@@]4(CO)CC[C@@H](C)[C@H](C)[C@H]4C2=CC[C@@H]2[C@@]4(C)CC[C@H](O)C(C)(C)[C@@H]4CC[C@]23C)ccc1O | – | – | – | inactive | inactive | –

More lines, now with the values ahead:

Row | TIME [1] [h] | inhibition [2] | solubility [3] | inhibition [4] | inhibition [5] | TIME [6] [h] | Compound
6 | – | – | – | inactive | inactive | – | C[C@H]1[C@H](C)CC[C@]2(C(=O)O)CC[C@]3(C)C(=CC[C@@H]4[C@@]5(C)CC[C@H](O)C(C)(C)[C@@H]5CC[C@]43C)[C@H]12
7 | – | – | – | inactive | inactive | – | C[C@H]1[C@H](C)CC[C@]2(C(=O)O)CC[C@]3(CO)C(=CC[C@@H]4[C@@]5(C)CC[C@H](O)C(C)(C)[C@@H]5CC[C@]43C)[C@H]12
8 | 10 | Active | Soluble | – | – | – | COc1cc(/C=C\C(=O)OC[C@@]23CC[C@@]4(C(=O)O)CC[C@@H](C)[C@H](C)[C@H]4C2=CC[C@@H]2[C@@]4(C)CC[C@H](O)C(C)(C)[C@@H]4CC[C@]23C)ccc1O
9 | – | – | – | inactive | inactive | – | CC(=O)OC[C@@]12CC[C@@]3(C(=O)O)CC[C@@H](C)[C@H](C)[C@H]3C1=CC[C@@H]1[C@@]3(C)CC[C@H](O)C(C)(C)[C@@H]3CC[C@]12C
